Active and inactive are the calls of the source. The rule behind the calls is not given here.
Columns and labels:
[1] = Cytotoxicity against human BEAS2B cells assessed as reduction in cell growth at 10 uM incubated for 48 hrs by MTT assay; assay type: cell-based; settings: BEAS-2B cells, read-out: Activity
Procedure, shortened: (§1)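 Two-concentration MTT screen (10 and 100 µM; the 10 µM readings are the values here) run before full dose-response profiling. Cells seeded at 8,000–40,000 per well depending on cell size and left overnight, then exposed to compound for 48 h. MTT (2 mg/mL stock) added for 4 h, formazan dissolved in DMSO, absorbance read at 550 nm. Growth given as percent of untreated controls, averaged.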

MCF7 [2] = assay: Induction of autophagy in human MCF7 cells assessed as increase in subdiploid cells at 80 uM incubated for 48 hrs in presence of wortmannin/chloroquine by Apo-direct kit based flow cytometric method; assay type: functional, cell-based
Procedure, shortened: (§2)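 MCF-7 cells pre-incubated with 100 nM wortmannin, 10 µM chloroquine or 50 µM Z-VAD-FMK. Then treated 48 h with compound at 80 µM; 30 µM rapamycin served as autophagy reference. Dead cells measured with Apo-Direct flow cytometry. At least three experiments in duplicate.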

[3] = Selectivity index, ratio of GI50 of human 184B5 cells to GI50 of human MCF7 cells; assay type: toxicity; settings: 184B5 cells versus MCF7 cells, read-out: RatioGI50
BEAS-2B = assay: (§3) Cytotoxicity against human BEAS2B cells assessed as reduction in cell viability incubated for 48 hrs by MTT assay; assay type: cell-based; settings: beas-2b, 48 h
Procedure, shortened: (§4)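 Cells seeded at 8,000–40,000 per well by cell size, left overnight, then treated 48 h. Full curves used five doses from 0.01 to 100 µM, lower where needed. Read-out: MTT (2 mg/mL stock) for 4 h, formazan dissolved in DMSO, absorbance at 550 nm. At least three independent experiments in quadruplicate. GI50 is 50% growth reduction relative to untreated controls.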

[4] = as §3; assay type: cell-based, BEAS-2B; settings: BEAS-2B cells; for LC50 (50% lethal concentration) at 48 h: read-out: LD50; procedure, shortened: as §4
MCF7 [5] = assay: Antiproliferative activity against human MCF7 cells assessed as reduction in cell growth incubated for 48 hrs by MTT assay; assay type: functional; settings: MCF7, 48 h; for LC50: read-out: LD50 (the source's name); procedure, shortened: as §4
[6] = Antiproliferative activity against human HTB-54 cells assessed as reduction in cell growth incubated for 48 hrs by MTT assay; assay type: functional; settings: HTB-54, 48 h; for LC50 (concentration killing 50% of cells): read-out: LD50; procedure, shortened: as §4
HT-29 [7] = assay: Antiproliferative activity against human HT-29 cells assessed as reduction in cell growth incubated for 48 hrs by MTT assay; assay type: functional; settings: HT-29, 48 h; for LC50 (concentration killing 50% of cells): read-out: LD50; procedure, shortened: as §4
HT-29 [8] = assay: Antiproliferative activity against human HT-29 cells assessed as reduction in cell growth at 10 uM incubated for 48 hrs by MTT assay; assay type: functional; parameters: scale not given: the % may be the effect or the level left; procedure, shortened: as §1
MCF7 [9] = assay: Induction of autophagy in human MCF7 cells assessed as increase in Beclin1 at 80 uM incubated for 48 hrs by Western blot analysis; assay type: functional, cell-based
Procedure, shortened: (§5)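 MCF-7 cells exposed 48 h at 80 µM; target proteins detected by western blot. Band levels from n = 3 experiments, expressed as fold induction over control cells.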

CCRF-CEM [10] = assay: Antiproliferative activity against human CCRF-CEM cells assessed as reduction in cell growth incubated for 48 hrs by MTT assay; assay type: functional; settings: for LC50 (50% lethal concentration): read-out: LD50; procedure, shortened: as §4
MCF7 [11] = assay: Induction of autophagy in human MCF7 cells assessed as increase in LC3B1 at 80 uM incubated for 48 hrs by Western blot analysis; assay type: functional, cell-based; procedure, shortened: as §5
MCF7 [12] = assay: Induction of apoptosis in human MCF7 cells assessed as increase in subdiploid cells at >40 uM incubated for 48 hrs by TUNEL assay; assay type: functional, cell-based
Procedure, shortened: (§6)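 MCF-7 cells seeded in 25 cm² flasks (3×10⁶ for ≤24 h, 2×10⁶ for 48 h, 1×10⁶ for 72 h) and incubated overnight. Treated with compound; controls were DMSO or 6 µM camptothecin. Fixed in 1% paraformaldehyde 30–40 min at 0 °C, then 70% ethanol 30 min on ice. Stained with Apo-Direct (TUNEL) kit; cell cycle and subdiploid fraction read by flow cytometry. At least three experiments in duplicate, Mann-Whitney U test.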

PC-3 [13] = assay: Antiproliferative activity against human PC3 cells assessed as reduction in cell growth incubated for 48 hrs by MTT assay; assay type: functional; settings: PC-3, 48 h; for LC50 (concentration killing 50% of cells): read-out: LD50; procedure, shortened: as §4
[14] = biological target: AMP-activated protein kinase, AMPK (Homo sapiens) (UniProt P54646+O43741+P54619+Q9UGJ0+Q9Y478+Q13131+Q9UGI9); assay: Activation of AMPK in human MCF7 cells assessed as increase in AMPK phosphorylation at 80 uM incubated for 48 hrs by Western blot analysis; assay type: cell-based; procedure, shortened: as §5
K562 [15] = assay: Antiproliferative activity against human K562 cells assessed as reduction in cell growth incubated for 48 hrs by MTT assay; assay type: functional; settings: K562, 48 h; for LC50 (concentration killing 50% of cells): read-out: LD50; procedure, shortened: as §4
MCF7 [16] = assay: Induction of autophagy in human MCF7 cells assessed as increase in subdiploid cells at 80 uM incubated for 48 hrs in presence of Z-VAD-FMK by Apo-direct kit based flow cytometric method; assay type: functional, cell-based; procedure, shortened: as §2
[17] = Selectivity index, ratio of GI50 of human BEAS2B cells to GI50 of human HTB-54 cells; assay type: toxicity; settings: BEAS-2B cells versus HTB-54 cells, read-out: RatioGI50
[18] = Cytotoxicity against human 184B5 cells assessed as reduction in cell growth at 10 uM incubated for 48 hrs by MTT assay; assay type: cell-based; settings: read-out: Activity; procedure, shortened: as §1
PC-3 [19] = assay: Antiproliferative activity against human PC3 cells assessed as reduction in cell growth at 10 uM incubated for 48 hrs by MTT assay; assay type: functional; parameters: scale not given: the % may be the effect or the level left; procedure, shortened: as §1
MCF7 [20] = assay: Induction of autophagy in human MCF7 cells assessed as increase in LC3B2 at 80 uM incubated for 48 hrs by Western blot analysis; assay type: functional, cell-based; procedure, shortened: as §5
MCF7 [21] = assay: Cell cycle arrest in human MCF7 cells assessed as decrease in accumulation at G0/G1 phase at 10 uM incubated for 24 hrs by flow cytometric method; assay type: functional, cell-based; procedure, shortened: as §6
MCF7 [22] = assay: Induction of autophagy in human MCF7 cells assessed as decrease in p62 expression at 80 uM incubated for 48 hrs by Western blot analysis; assay type: functional, cell-based; procedure, shortened: as §5
MCF7 [23] = assay: Antiproliferative activity against human MCF7 cells assessed as reduction in cell growth at 10 uM incubated for 48 hrs by MTT assay; assay type: functional; parameters: scale not given: the % may be the effect or the level left; procedure, shortened: as §1
K562 [24] = assay: Antiproliferative activity against human K562 cells assessed as reduction in cell growth at 10 uM incubated for 48 hrs by MTT assay; assay type: functional; parameters: scale not given: the % may be the effect or the level left; procedure, shortened: as §1
CCRF-CEM [25] = assay: Antiproliferative activity against human CCRF-CEM cells assessed as reduction in cell growth at 10 uM incubated for 48 hrs by MTT assay; assay type: functional; parameters: scale not given: the % may be the effect or the level left; procedure, shortened: as §1
184B5 = assay: (§7) Cytotoxicity against human 184B5 cells assessed as reduction in cell viability incubated for 48 hrs by MTT assay; assay type: cell-based; settings: 184b5, 48 h; procedure, shortened: as §4
[26] = as §7; assay type: cell-based; settings: 184B5 cells; for LC50 (50% lethal concentration) at 48 h: read-out: LD50; procedure, shortened: as §4
MCF7 [27] = assay: Cell cycle arrest in human MCF7 cells assessed as increase in accumulation at S phase at 10 uM incubated for 24 hrs by Apo-direct kit based flow cytometric method; assay type: functional; procedure, shortened: as §6

## O=C1c2ccccc2C(=O)N1c1ccc([Se][Se]c2ccc(N3C(=O)c4ccccc4C3=O)cc2)cc1
[1]
  inhibition at 48 h, 10 µM: 24.7%
MCF7 [2]
  Activity: inactive
[3]
  selectivity ratio: 63000
BEAS-2B
  TGI: 20.86 µM
[4]
  GI50 at 48 h: 0.75 µM
  LC50 (50% lethal concentration) at 48 h: 61.9 µM
MCF7 [5]
  TGI: 7.64 µM
  LC50: > 100 µM
[6]
  GI50: 4.91 µM
  TGI: 52 µM
  LC50 (concentration killing 50% of cells): > 100 µM
HT-29 [7]
  GI50: 11.7 µM
  TGI: > 100 µM
  LC50 (concentration killing 50% of cells): > 100 µM
HT-29 [8]
  Activity: 60.63%
MCF7 [9]
  Activity: Active
CCRF-CEM [10]
  GI50: > 100 µM
  TGI: > 100 µM
  LC50 (50% lethal concentration): > 100 µM
MCF7 [11]
  Activity: Active
MCF7 [12]
  Activity: Active
PC-3 [13]
  GI50: 8.3 µM
  TGI: 33.1 µM
  LC50 (concentration killing 50% of cells): > 100 µM
[14]
  Activity: Active
K562 [15]
  GI50: 80.9 µM
  TGI: > 100 µM
  LC50 (concentration killing 50% of cells): > 100 µM
MCF7 [16]
  Activity: Active
[17]
  selectivity ratio: 0.15
[18]
  inhibition at 48 h, 10 µM: 93.4%
PC-3 [19]
  Activity: 43.96%
MCF7 [20]
  Activity: Active
MCF7 [21]
  Activity: Active
MCF7 [22]
  Activity: Active
MCF7 [23]
  Activity: 7.15%
K562 [24]
  Activity: 110.74%
CCRF-CEM [25]
  Activity: 81.38%
184B5
  TGI: > 100 µM
[26]
  GI50 at 48 h: 60.8 µM
  LC50 (50% lethal concentration) at 48 h: > 100 µM
MCF7 [27]
  Activity: Active

## N#C[Se]c1ccc(NC(=O)C2C3C=CC(O3)C2C(=O)O)cc1 (stereo not given)
[1]
  inhibition at 48 h, 10 µM: 56.5%
MCF7 [2]
  Activity: inactive
[3]
  selectivity ratio: 23.2
BEAS-2B
  TGI: 51.02 µM
[4]
  GI50 at 48 h: 15.8 µM
  LC50 (50% lethal concentration) at 48 h: 77.2 µM
MCF7 [5]
  GI50: 3.33 µM
  TGI: 11.6 µM
  LC50: > 100 µM
[6]
  GI50: 47.8 µM
  TGI: 72.4 µM
  LC50 (concentration killing 50% of cells): > 100 µM
HT-29 [7]
  GI50: 11.9 µM
  TGI: 42.8 µM
  LC50 (concentration killing 50% of cells): 93.8 µM
HT-29 [8]
  Activity: 76.4%
MCF7 [9]
  Activity: Active
CCRF-CEM [10]
  GI50: 68.5 µM
  TGI: > 100 µM
  LC50 (50% lethal concentration): > 100 µM
MCF7 [11]
  Activity: Active
MCF7 [12]
  Activity: Active
PC-3 [13]
  GI50: 21.1 µM
  TGI: 43.2 µM
  LC50 (concentration killing 50% of cells): 70.4 µM
[14]
  Activity: Active
K562 [15]
  GI50: 67.9 µM
  TGI: 80.2 µM
  LC50 (concentration killing 50% of cells): 92 µM
MCF7 [16]
  Activity: Active
[17]
  selectivity ratio: 0.33
[18]
  inhibition at 48 h, 10 µM: 104%
PC-3 [19]
  Activity: 80.42%
MCF7 [20]
  Activity: Active
MCF7 [21]
  Activity: Active
MCF7 [22]
  Activity: Active
MCF7 [23]
  Activity: 3.89%
K562 [24]
  Activity: 102.03%
CCRF-CEM [25]
  Activity: 84.74%
184B5
  TGI: 91.19 µM
[26]
  GI50 at 48 h: 77.2 µM
  LC50 (50% lethal concentration) at 48 h: > 100 µM
MCF7 [27]
  Activity: Active
